Experimental data from ChEMBL document CHEMBL1139875, “Discovery of 4-aminobutyric acid derivatives possessing anticonvulsant and antinociceptive activities: a hybrid pharmacophore approach” (2007).
Active and inactive are the calls of the source. The rule behind the calls is not given here.

Columns and labels:
[1] = system: Rattus norvegicus; assay: Antihyperalgesic effects in Sprague-Dawley rat CCI model assessed as duration of paw withdrawal at 100 mg/kg, ip after 1 hr; type: functional; settings: route intraperitoneal
[2] = system: Rattus norvegicus; assay: Effect on spontaneous pain in Sprague-Dawley rat SNL model assessed as duration of paw withdrawal at 100 mg/kg, ip after 1 hr; type: functional; settings: route intraperitoneal
Method in brief: (§1)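 Rats underwent left L5 spinal nerve ligation (Kim and Chung) under i.p. pentobarbital (65 mg/kg). Spontaneous pain is recorded for 5 min after 10 min acclimatization, as cumulative duration the ipsilateral paw is lifted, excluding locomotor lifts. Dosing is 100 mg/kg i.p. in 30% v/v PEG 400/water, with testing at 0.5–2.5 h. Four rats, mean ± SEM versus predrug, one-way ANOVA with Bonferroni.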

[3] = system: Rattus norvegicus; assay: Anti-dynamic allodynia effect in Sprague-Dawley rat SNL model assessed as latency to paw withdrawal 100 mg/kg, ip after 2.5 hrs; type: functional; settings: route intraperitoneal
Method in brief: (§2)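 Left L5 spinal nerve ligation rats, tested preoperatively and 9 days postoperatively, then given 100 mg/kg i.p. (vehicle 30% v/v PEG 400 in water). After 10 min acclimatization, plantar surface of affected paw stroked mildly with a cotton-bud; paw lift response recorded. n = 4; retested 0.5-2.5 h post-dose.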

[4] = system: Rattus norvegicus; assay: Effect on spontaneous pain in Sprague-Dawley rat CCI model assessed as duration of paw withdrawal at 100 mg/kg, ip after 2 hrs; type: functional; settings: route intraperitoneal
Method in brief: (§3)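 Unilateral CCI of sciatic nerve (Bennett and Xie) in Sprague-Dawley rats under i.p. pentobarbital sodium (65 mg/kg). Spontaneous pain is scored over 5 min after 10 min acclimatization, as cumulative time the ipsilateral paw is held off the floor. Paw lifts from locomotion or repositioning are excluded. Drug is given at 100 mg/kg i.p. with 30% v/v PEG 400 vehicle. Mean ± SEM, n = 4, compared with predrug by ANOVA/Bonferroni.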

[5] = system: Rattus norvegicus; assay: Anti-cold allodynia effect in Sprague-Dawley rat SNL model assessed as duration of paw withdrawal 100 mg/kg, ip after 2 hrs; type: functional; settings: route intraperitoneal
Method in brief: (§4)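 Left L5 spinal nerve ligation under pentobarbital (65 mg/kg i.p.). Allodynic rats dosed i.p. 100 mg/kg, vehicle 30% v/v PEG 400 in water. Acetone (100-200 µL) misted onto midplantar affected paw after 10 min acclimatization; paw withdrawal duration, mean of three samples at least 3 min apart; n = 4 rats.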

[6] = system: Rattus norvegicus; assay: Effect on spontaneous pain in Sprague-Dawley rat CCI model assessed as duration of paw withdrawal at 100 mg/kg, ip after 1 hr; type: functional; settings: route intraperitoneal
Method in brief: (§5)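 CCI rats (n = 4) dosed 100 mg/kg i.p. (vehicle 30% v/v PEG 400 in water). After 10 min acclimatization in a cage 5 cm above ground, cumulative time the ipsilateral paw was held off the floor over 5 min recorded, excluding locomotion lifts. Mean ± SEM; ANOVA/Bonferroni versus predrug.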

[7] = system: Rattus norvegicus; assay: Antihyperalgesic effects in Sprague-Dawley rat CCI model assessed as duration of paw withdrawal at 100 mg/kg, ip after 2.5 hrs; type: functional; settings: route intraperitoneal
[8] = system: Rattus norvegicus; assay: Effect on spontaneous pain in Sprague-Dawley rat CCI model assessed as duration of paw withdrawal at 100 mg/kg, ip after 0.5 hr; type: functional; settings: route intraperitoneal; method in brief: as §5
[9] = system: Mus musculus; assay: Anticonvulsant activity in Swiss Albino mouse at 300 mg/kg, ip after 0.5 hr by scPIC test; type: functional, organism-based; parameters: dose 300 mg/kg
Method in brief: (§6)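 Mice (Swiss, 20-25 g) given i.p. doses of 30, 100 and 300 mg/kg under ADD program protocols, three per group, examined at 0.5 and 4 h in MES, scPTZ, scSTY or scPIC seizure tests. Value is the minimum dose protecting half or more of the mice.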

[10] = system: Mus musculus; assay: Analgesic activity in Swiss Albino mouse assessed as number of acetic acid-induced writhing per 30 min after 100 mg/kg, ip; type: functional; settings: route intraperitoneal
Method in brief: (§7)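 Mice in groups of six dosed i.p. at 100 mg/kg, controls receiving 30% v/v PEG 400 in water. Writhing induced by i.p. 0.1 mL of 3% v/v acetic acid 1 h after drug. Writhes (abdominal stretch with at least one hind limb extended) counted over 30 min; % inhibition calculated. Mean ± SEM, Student's t test.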

[11] = system: Rattus norvegicus; assay: Anti-dynamic allodynia effect in Sprague-Dawley rat SNL model assessed as latency to paw withdrawal 100 mg/kg, ip after 1.5 hrs; type: functional; settings: route intraperitoneal; method in brief: as §2
[12] = system: Rattus norvegicus; assay: Effect on spontaneous pain in Sprague-Dawley rat SNL model assessed as duration of paw withdrawal at 100 mg/kg, ip after 2.5 hrs; type: functional; settings: route intraperitoneal; method in brief: as §1
[13] = system: Mus musculus; assay: Anticonvulsant activity in Swiss Albino mouse at 300 mg/kg, ip after 4 hrs by MES test; type: functional, organism-based; parameters: dose 300 mg/kg; method in brief: as §6
[14] = system: Rattus norvegicus; assay: Effect on spontaneous pain in Sprague-Dawley rat SNL model assessed as duration of paw withdrawal at 100 mg/kg, ip after 0.5 hr; type: functional; settings: route intraperitoneal; method in brief: as §1
[15] = system: Rattus norvegicus; assay: Anti-dynamic allodynia effect in Sprague-Dawley rat SNL model assessed as latency to paw withdrawal 100 mg/kg, ip after 0.5 hr; type: functional; settings: route intraperitoneal; method in brief: as §2
[16] = system: Rattus norvegicus; assay: Anti-cold allodynia effect in Sprague-Dawley rat SNL model assessed as duration of paw withdrawal 100 mg/kg, ip after 0.5 hr; type: functional; settings: route intraperitoneal; method in brief: as §4
[17] = system: Rattus norvegicus; assay: Anti-cold allodynia effect in Sprague-Dawley rat SNL model assessed as duration of paw withdrawal 100 mg/kg, ip after 1.5 hrs; type: functional; settings: route intraperitoneal; method in brief: as §4
[18] = system: Mus musculus; assay: Analgesic activity in Swiss Albino mouse assessed as inhibition of acetic acid-induced writhing responses at 100 mg/kg, ip; type: functional; settings: route intraperitoneal; method in brief: as §7
[19] = system: Mus musculus; assay: Anticonvulsant activity in Swiss Albino mouse at 300 mg/kg, ip after 0.5 hr by scSTY test; type: functional, organism-based; parameters: dose 300 mg/kg; method in brief: as §6
[20] = system: Rattus norvegicus; assay: Anti-cold allodynia effect in Sprague-Dawley rat SNL model assessed as duration of paw withdrawal 100 mg/kg, ip after 1 hrs; type: functional; settings: route intraperitoneal; method in brief: as §4
[21] = system: Mus musculus; assay: Anticonvulsant activity in Swiss Albino mouse at 300 mg/kg, ip after 0.5 hr by MES test; type: functional, organism-based; parameters: dose 300 mg/kg; method in brief: as §6
[22] = system: Mus musculus; assay: Neurotoxicity in Swiss Albino mouse at 300 mg/kg, ip after 4 hrs by rotarod test; type: functional, organism-based; parameters: dose 300 mg/kg
Method in brief: (§8)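 Swiss mice (20-25 g) are trained on an accelerating rotorod (10 rpm, 3.2 cm rod), then injected i.p. at 30, 100 or 300 mg/kg, with three per group. Neurotoxicity means failure to keep equilibrium for at least 1 min in each of three trials, checked at 0.5 and 4 h. The value reported is the minimum dose affecting half or more of the mice.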

[23] = system: Rattus norvegicus; assay: Anti-cold allodynia effect in Sprague-Dawley rat SNL model assessed as duration of paw withdrawal 100 mg/kg, ip after 2.5 hrs; type: functional; settings: route intraperitoneal; method in brief: as §4
[24] = system: Rattus norvegicus; assay: Anti-dynamic allodynia effect in Sprague-Dawley rat SNL model assessed as latency to paw withdrawal 100 mg/kg, ip after 2 hrs; type: functional; settings: route intraperitoneal; method in brief: as §2
[25] = system: Mus musculus; assay: Anticonvulsant activity in Swiss Albino mouse at 300 mg/kg, ip after 4 hrs by scSTY test; type: functional, organism-based; parameters: dose 300 mg/kg; method in brief: as §6
[26] = system: Rattus norvegicus; assay: Effect on spontaneous pain in Sprague-Dawley rat CCI model assessed as duration of paw withdrawal at 100 mg/kg, ip after 2.5 hrs; type: functional; settings: route intraperitoneal; method in brief: as §3
[27] = system: Mus musculus; assay: Neurotoxicity in Swiss Albino mouse at 300 mg/kg, ip after 0.5 hr by rotarod test; type: functional, organism-based; parameters: dose 300 mg/kg; method in brief: as §8
[28] = system: Rattus norvegicus; assay: Antihyperalgesic effects in Sprague-Dawley rat CCI model assessed as duration of paw withdrawal at 100 mg/kg, ip after 1.5 hrs; type: functional; settings: route intraperitoneal
[29] = system: Mus musculus; assay: Anticonvulsant activity in Swiss Albino mouse at 300 mg/kg, ip after 4 hrs by scPIC test; type: functional, organism-based; parameters: dose 300 mg/kg; method in brief: as §6
[30] = system: Rattus norvegicus; assay: Effect on spontaneous pain in Sprague-Dawley rat SNL model assessed as duration of paw withdrawal at 100 mg/kg, ip after 2 hrs; type: functional; settings: route intraperitoneal; method in brief: as §1
[31] = system: Mus musculus; assay: Anticonvulsant activity in Swiss Albino mouse at 300 mg/kg, ip after 0.5 hr by scPTZ test; type: functional, organism-based; parameters: dose 300 mg/kg; method in brief: as §6
[32] = system: Rattus norvegicus; assay: Effect on spontaneous pain in Sprague-Dawley rat SNL model assessed as duration of paw withdrawal at 100 mg/kg, ip after 1.5 hrs; type: functional; settings: route intraperitoneal; method in brief: as §1
[33] = system: Rattus norvegicus; assay: Effect on spontaneous pain in Sprague-Dawley rat CCI model assessed as duration of paw withdrawal at 100 mg/kg, ip after 1.5 hrs; type: functional; settings: route intraperitoneal; method in brief: as §3
[34] = system: Rattus norvegicus; assay: Antihyperalgesic effects in Sprague-Dawley rat CCI model assessed as duration of paw withdrawal at 100 mg/kg, ip after 0.5 hr; type: functional; settings: route intraperitoneal
[35] = system: Rattus norvegicus; assay: Anti-dynamic allodynia effect in Sprague-Dawley rat SNL model assessed as latency to paw withdrawal 100 mg/kg, ip after 1 hr; type: functional; settings: route intraperitoneal; method in brief: as §2
[36] = system: Rattus norvegicus; assay: Antihyperalgesic effects in Sprague-Dawley rat CCI model assessed as duration of paw withdrawal at 100 mg/kg, ip after 2 hrs; type: functional; settings: route intraperitoneal
[37] = system: Rattus norvegicus; assay: Antihyperalgesic effects in Sprague-Dawley rat SNL model assessed as duration of paw withdrawal at 100 mg/kg, ip after 2 hrs, ip; type: functional; settings: route intraperitoneal
Method in brief: (§9)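 L5 SNL rats (n = 4), dosed 100 mg/kg i.p. (vehicle 30% v/v PEG 400 in water). Pin-prick to midplantar ipsilateral left hindpaw; withdrawal duration, mean of three responses; ≥2 s defined abnormal. Mean ± SEM; one-way ANOVA with Bonferroni versus predrug.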

[38] = system: Rattus norvegicus; assay: Antihyperalgesic effects in Sprague-Dawley rat SNL model assessed as duration of paw withdrawal at 100 mg/kg, ip after 0.5 hr, ip; type: functional; settings: route intraperitoneal; method in brief: as §9
[39] = system: Rattus norvegicus; assay: Antihyperalgesic effects in Sprague-Dawley rat SNL model assessed as duration of paw withdrawal at 100 mg/kg, ip after 1.5 hrs, ip; type: functional; settings: route intraperitoneal; method in brief: as §9
[40] = system: Rattus norvegicus; assay: Antihyperalgesic effects in Sprague-Dawley rat SNL model assessed as duration of paw withdrawal at 100 mg/kg, ip after 2.5 hrs, ip; type: functional; settings: route intraperitoneal; method in brief: as §9
[41] = system: Rattus norvegicus; assay: Antihyperalgesic effects in Sprague-Dawley rat SNL model assessed as duration of paw withdrawal at 100 mg/kg, ip after 1 hr, ip; type: functional; settings: route intraperitoneal; method in brief: as §9

SMILES	Activity [1]	Activity [3]	Activity [5]	Activity [7]	Activity [9]	Activity [10]	Activity [11]	Activity [13]	Activity [15]	Activity [16]	Activity [17]	inhibition in vivo at 100 mg/kg [18]	Activity [19]	Activity [20]	Activity [21]	Activity [22]	Activity [23]	Activity [24]	Activity [25]	Activity [27]	further results
C/C(=N\NC(=O)NCCCC(=O)O)c1ccc(C)cc1	13.2 s	12.02 s	10.7 s	4.2 s	Active	32.5	10.9 s	inactive	12.5 s	27.2 s	12.9 s	82%	inactive	23.9 s	inactive	inactive	14.3 s	12.4 s	inactive	Active	Activity [2]: 11.1 s; Activity [4]: 10.9 s; Activity [6]: 21.8 s; Activity [8]: 23.9 s; Activity [12]: 3.1 s; Activity [14]: 22.2 s; Activity [26]: 10.7 s; Activity [28]: 9.6 s; Activity [29]: inactive; Activity [30]: 2.9 s; Activity [31]: Active; Activity [32]: 6.4 s; Activity [33]: 18.3 s; Activity [34]: 27.3 s; Activity [35]: 9.1 s; Activity [36]: 5.3 s
O=C(O)CCCNC(=O)NN=C1CCCC1	30.7 s	10.92 s	11 s	25.3 s	inactive	18	7.8 s	Active	5.7 s	12 s	10.9 s	90%	inactive	11.2 s	inactive	Active	1.9 s	10.3 s	inactive	Active	Activity [37]: 9.6 s; Activity [38]: 5.3 s; Activity [39]: 5.1 s; Activity [40]: 8.6 s; Activity [41]: 9.9 s; Activity [28]: 17.7 s; Activity [29]: inactive; Activity [31]: inactive; Activity [34]: 32.1 s; Activity [35]: 6.6 s; Activity [36]: 22.8 s
